Here are results for three molecules from paper PMC11131057 (Blood Advances, 2024).

The test system of series [1] is AML. Conditions: cited from earlier work.
Series [2] in a line: Pharmacokinetic analysis of plasma FF-10101 concentration in trial participants. The series is classed as in vivo, human.
Series [3] has as its target T1, FLT3 (Homo sapiens, UniProt P36888).
T1 sequence (P36888 27-993): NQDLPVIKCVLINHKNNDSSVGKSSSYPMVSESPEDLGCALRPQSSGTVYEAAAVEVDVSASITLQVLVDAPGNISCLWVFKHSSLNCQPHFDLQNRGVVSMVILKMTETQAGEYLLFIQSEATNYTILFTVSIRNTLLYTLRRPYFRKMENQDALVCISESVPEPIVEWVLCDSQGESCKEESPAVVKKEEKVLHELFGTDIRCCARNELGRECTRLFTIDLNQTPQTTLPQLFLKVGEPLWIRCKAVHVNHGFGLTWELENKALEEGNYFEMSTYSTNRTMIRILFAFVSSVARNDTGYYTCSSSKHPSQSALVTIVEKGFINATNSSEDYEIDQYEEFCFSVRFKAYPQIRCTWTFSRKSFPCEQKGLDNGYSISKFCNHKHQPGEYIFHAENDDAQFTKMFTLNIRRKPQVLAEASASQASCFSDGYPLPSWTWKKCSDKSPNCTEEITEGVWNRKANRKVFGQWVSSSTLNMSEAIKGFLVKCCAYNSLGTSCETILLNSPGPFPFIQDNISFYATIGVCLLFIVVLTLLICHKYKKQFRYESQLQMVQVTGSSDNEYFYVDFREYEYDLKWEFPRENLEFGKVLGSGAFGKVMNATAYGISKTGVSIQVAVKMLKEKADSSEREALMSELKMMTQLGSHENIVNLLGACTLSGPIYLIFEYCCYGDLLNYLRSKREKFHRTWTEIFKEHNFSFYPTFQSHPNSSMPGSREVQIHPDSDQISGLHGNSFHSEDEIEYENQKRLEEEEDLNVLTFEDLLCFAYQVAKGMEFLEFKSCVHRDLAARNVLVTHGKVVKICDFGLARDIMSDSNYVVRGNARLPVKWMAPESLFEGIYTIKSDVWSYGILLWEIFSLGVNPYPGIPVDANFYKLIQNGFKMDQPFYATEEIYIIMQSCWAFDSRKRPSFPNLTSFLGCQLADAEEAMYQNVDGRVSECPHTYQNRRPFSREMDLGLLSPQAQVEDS
Briefly: Plasma inhibitory activity. The series is classed as cell-based. The procedure, abridged:
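Ex vivo surrogate for in vivo FLT3 inhibition. Participant plasma was prepared from lithium-heparin whole blood collected at cycle 1 time points, including pre-dose troughs on days 8 and 15. It was tested on FLT3-ITD Molm14 cells, and P-FLT3 was expressed as a percentage of baseline. Drug concentration in the same samples was measured by mass spectrometry and paired with PIA values across QD and BID cohorts.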

The subject of series [4] is relapsed and/or refractory AML. As to the kind of experiment: Phase 1 dose escalation: response in patients with R/R AML. The series is classed as in vivo, human.
The format of series [5] is in vivo, human. Conditions: for Aspartate aminotransferase elevation, related TEAE / Creatine kinase increase, related TEAE / Diarrhea, related TEAE / Nausea, related TEAE: 54 participants.
Series [6] relates to FLT3-TKD mutations. Conditions: cited from earlier work.
The mark [7] stands for this setting: 40 response-evaluable participants.
The mark [8] stands for this setting: participants with history of FLT3-mutated AML at FLT3-inhibitory doses (150 mg QD, 225 mg QD, 50 mg BID, 75 mg BID).

Like-named read-outs stand apart in the source and are kept apart here. Where only a bound is given, the exact number is not on record here.

For `CO[C@@H]1[C@H](N(C)C(=O)c2ccccc2)C[C@H]2O[C@]1(C)n1c3ccccc3c3c4c(c5c6ccccc6n2c5c31)C(=O)NC4` [Midostaurin], the single-agent activity result in series [1] is reported as “no single-agent activity”.
Take `CCCNc1nc(Nc2ccc(C#N)cc2)ncc1C#CCCCNC(=O)[C@H](C)N(C)C(=O)/C=C/CN(C)C` [FF-10101]: the “effect of food on absorption” value in series [2] (after oral dosing) is “unaffected by food”. In addition, in series [2] (human, plasma, po), the half-life is roughly 10 h. Moreover, the “dose levels at which inhibition of P-FLT3 was most effective” value in series [3] (PIA, escalating doses) was 150 mg daily, 225 mg daily, 50 mg BID, and 75 mg BID. For the same molecule, the “plasma concentration of FF-10101 associated with more complete inhibition (PIA)” value in series [3] (cycle 1 plasma samples) is greater than 100 ng/mL. Besides, the “FF-10101 concentration achieving maximal trough suppression of P-FLT3 activity” value in series [3] (maximal trough suppression eg <5% of baseline) is greater than 200 ng/mL. In addition, in series [4] (setting [7]), the “number of CR” value came out at 1, the “number of CRh” value is given as 1, the “number of CRp” value is on record as 2 and the “number of PR” value was found to be 1. In series [4] (setting [7]), the “overall response rate (CR + CRh + CRp + PR)” value turned out to be 12.5%. In series [4] (setting [8]), the “number of CR” value is on record as 1, the “number of CRp” value was 2 and the “number of PR” value amounted to 1. Besides, the “participants with DLT” value in series [5] (50 mg BID cohort, grade 3 maculopapular rash) is 1 of 7. For the same molecule, in series [5] (100 mg BID cohort, 5 participants), the “participants with DLTs” value is given as 2 participants. The “participants reporting at least 1 treatment emergent AE (TEAE)” value in series [5] (53 of 54 participants, all cohorts) came out at 98.1%. This molecule showed a participants reporting diarrhea in series [5] (<100 mg/dose) of 21.2%. Besides, in series [5] (All grades), the “Aspartate aminotransferase elevation, related TEAE” value is on record as 14 (25.9) participants (%); the “Creatine kinase increase, related TEAE” value is on record as 16 (29.6) participants (%); the “Diarrhea, related TEAE” value is recorded as 15 (27.8) participants (%); the “Nausea, related TEAE” value is recorded as 19 (35.2) participants (%). Further, in series [5] (Grade 1-2), the “Aspartate aminotransferase elevation, related TEAE” value is given as 10 (18.5) participants (%); the “Creatine kinase increase, related TEAE” value is listed as 11 (20.4) participants (%); the “Diarrhea, related TEAE” value is recorded as 13 (24.1) participants (%); the “Nausea, related TEAE” value is on record as 19 (35.2) participants (%). For the same molecule, in series [5] (Grade ≥3), the “Aspartate aminotransferase elevation, related TEAE” value is reported as 4 (7.4) participants (%); the “Creatine kinase increase, related TEAE” value is 5 (9.3) participants (%); the “Diarrhea, related TEAE” value was 2 (3.7) participants (%); the “Nausea, related TEAE” value is recorded as 0 (0) participants (%). Moreover, the “participants with grade 3 diarrhea” value in series [5] (all cohorts) turned out to be 4 participants. Further, the “recommended phase 2 dose (RP2D)” value in series [5] (oral) is recorded as 75 mg BID. The “maximum tolerated dose (MTD)” value in series [5] (oral, 28-day cycles) is 75 mg BID. Also, the “participants reporting grade 1-3 diarrhea” value in series [5] (≥100 mg/dose (100 mg QD, 150 mg QD, 225 mg QD, 100 mg BID)) is 76.2%.
Regarding `CNC(=O)c1cc(Oc2ccc(NC(=O)Nc3ccc(Cl)c(C(F)(F)F)c3)cc2)ccn1` [Sorafenib], the “activity against FLT3-TKD mutations” value in series [6] was “inactive”.

As usually defined, the half-life is the time in which the quantity being followed falls by half. Higher therefore signals slow loss.
